Experimental findings from ChEMBL document CHEMBL2321812 (J Med Chem, 2013) are described below.

In one data set the target is T1, Tankyrase 1/2 (Homo sapiens, UniProt Q9H2K2+O95271).
T1 sequence (Q9H2K2 whole entry): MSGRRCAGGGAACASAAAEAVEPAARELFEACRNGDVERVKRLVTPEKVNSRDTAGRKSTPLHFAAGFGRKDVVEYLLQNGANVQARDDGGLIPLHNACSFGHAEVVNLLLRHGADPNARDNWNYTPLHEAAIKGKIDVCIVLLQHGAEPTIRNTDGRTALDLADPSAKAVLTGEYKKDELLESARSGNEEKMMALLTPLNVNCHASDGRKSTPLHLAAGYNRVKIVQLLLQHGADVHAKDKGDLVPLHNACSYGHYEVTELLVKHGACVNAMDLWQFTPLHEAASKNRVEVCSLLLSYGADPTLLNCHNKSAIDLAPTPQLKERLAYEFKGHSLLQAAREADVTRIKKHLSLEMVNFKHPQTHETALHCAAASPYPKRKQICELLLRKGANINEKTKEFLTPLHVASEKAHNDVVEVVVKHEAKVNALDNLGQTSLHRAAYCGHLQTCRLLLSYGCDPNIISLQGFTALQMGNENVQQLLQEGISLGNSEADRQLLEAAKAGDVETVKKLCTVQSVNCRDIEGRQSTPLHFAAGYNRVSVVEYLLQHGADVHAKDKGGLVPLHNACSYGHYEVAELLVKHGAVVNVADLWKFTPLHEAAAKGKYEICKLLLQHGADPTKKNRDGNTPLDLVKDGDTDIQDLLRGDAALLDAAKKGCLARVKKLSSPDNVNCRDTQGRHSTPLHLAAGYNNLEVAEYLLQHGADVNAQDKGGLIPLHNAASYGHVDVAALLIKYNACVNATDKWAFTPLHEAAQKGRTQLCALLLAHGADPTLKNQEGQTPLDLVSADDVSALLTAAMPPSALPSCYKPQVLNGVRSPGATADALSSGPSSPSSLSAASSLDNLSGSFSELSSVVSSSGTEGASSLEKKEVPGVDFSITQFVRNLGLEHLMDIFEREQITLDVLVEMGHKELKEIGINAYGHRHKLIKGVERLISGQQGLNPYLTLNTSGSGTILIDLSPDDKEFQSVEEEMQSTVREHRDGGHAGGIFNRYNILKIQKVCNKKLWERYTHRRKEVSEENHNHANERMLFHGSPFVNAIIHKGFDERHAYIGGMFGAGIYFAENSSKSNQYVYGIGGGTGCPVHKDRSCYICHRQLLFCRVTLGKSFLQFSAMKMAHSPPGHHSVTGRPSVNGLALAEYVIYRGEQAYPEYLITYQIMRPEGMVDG
T1 sequence (O95271 whole entry): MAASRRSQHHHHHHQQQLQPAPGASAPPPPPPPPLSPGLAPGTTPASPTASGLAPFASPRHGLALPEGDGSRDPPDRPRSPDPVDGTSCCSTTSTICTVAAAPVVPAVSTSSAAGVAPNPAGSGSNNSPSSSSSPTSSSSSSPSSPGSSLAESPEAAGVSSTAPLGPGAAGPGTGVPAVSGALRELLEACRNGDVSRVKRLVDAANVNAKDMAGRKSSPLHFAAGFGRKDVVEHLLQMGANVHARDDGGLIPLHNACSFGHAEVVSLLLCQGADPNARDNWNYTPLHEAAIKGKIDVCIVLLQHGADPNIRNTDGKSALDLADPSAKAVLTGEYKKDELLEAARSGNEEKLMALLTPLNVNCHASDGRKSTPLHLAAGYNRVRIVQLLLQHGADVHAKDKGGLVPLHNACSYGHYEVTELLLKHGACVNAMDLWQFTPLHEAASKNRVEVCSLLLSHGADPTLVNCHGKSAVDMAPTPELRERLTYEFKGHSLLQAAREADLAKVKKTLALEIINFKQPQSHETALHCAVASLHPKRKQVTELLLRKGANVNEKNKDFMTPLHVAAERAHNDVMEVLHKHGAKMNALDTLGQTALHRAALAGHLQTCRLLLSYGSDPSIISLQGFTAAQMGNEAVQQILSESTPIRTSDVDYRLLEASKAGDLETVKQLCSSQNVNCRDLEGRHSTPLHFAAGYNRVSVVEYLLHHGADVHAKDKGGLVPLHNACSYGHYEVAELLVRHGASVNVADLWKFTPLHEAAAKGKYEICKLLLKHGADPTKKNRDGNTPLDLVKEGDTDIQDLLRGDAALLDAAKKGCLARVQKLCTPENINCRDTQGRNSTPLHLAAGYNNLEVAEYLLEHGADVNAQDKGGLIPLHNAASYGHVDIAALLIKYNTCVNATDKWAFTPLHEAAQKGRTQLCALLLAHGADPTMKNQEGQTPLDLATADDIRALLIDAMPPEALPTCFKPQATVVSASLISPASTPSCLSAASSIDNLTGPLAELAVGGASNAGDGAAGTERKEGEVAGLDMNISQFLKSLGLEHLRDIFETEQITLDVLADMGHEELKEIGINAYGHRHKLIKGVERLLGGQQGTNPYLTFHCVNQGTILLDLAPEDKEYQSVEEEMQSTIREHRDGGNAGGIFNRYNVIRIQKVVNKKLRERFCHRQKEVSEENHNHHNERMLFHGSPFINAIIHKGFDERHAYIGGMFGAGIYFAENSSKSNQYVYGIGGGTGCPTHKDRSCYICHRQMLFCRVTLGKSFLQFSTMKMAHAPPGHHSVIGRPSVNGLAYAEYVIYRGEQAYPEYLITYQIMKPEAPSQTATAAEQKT
Put plainly: Inhibition of TNKS1/2 in HEK293 cells assessed as inhibition of Wnt/beta-catenin pathway after 24 hrs by luciferase reporter gene assay. It is filed as cell-based. On the technique in general: In a reporter assay the amount or activity of a reporter protein is the signal.

The target in data set [1] is T2, Poly [ADP-ribose] polymerase tankyrase-2 (Homo sapiens, UniProt Q9H2K2).
T2 sequence (Q9H2K2 whole entry): T1 sequence (Q9H2K2 whole entry)
Put plainly: Inhibition of TNKS2 (unknown origin) by NAD+-dependent autopoly(ADP ribosyl)lation assay.

Data set [2] concerns the target Tankyrase 1/2 (Homo sapiens) (UniProt Q9H2K2+O95271). In words: Inhibition of TNKS1/2 in HEK293 cells assessed as inhibition of Wnt/[…] pathway at 10 uM after 24 hrs by luciferase reporter gene assay. The data set is classed as cell-based. An outline of the steps:
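ST-Luc/Ren HEK293 cells (stable SuperTOP-Flash, 7× TCF sites) were seeded at 40,000 per well on poly-L-lysine. After 24 h, cells got compound for 24 h in 50% Wnt3a-conditioned medium from L Wnt3a cells. Lysates were read for firefly and Renilla luciferase by dual-luciferase luminescence.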

The nature of data set [3]: Half life in human liver microsomes. It is filed as ADME, Microsome.

The source made the active and inactive calls.

For orientation: IC50 means the midpoint of a concentration-inhibition curve. A word on the half-life: it is the time needed for the level to fall by half in the phase considered.

In the case of `NCCCOCCCOc1cccc(-c2noc(CSc3nnc(-c4ccncc4)n3-c3ccccc3Cl)n2)c1`, the IC50 at Tankyrase 1/2 amounted to 3.92 µM.

As for `Cc1ccc(-c2noc(CSc3ncc(-c4ccncc4)n3-c3ccccc3C)n2)cc1`, the half-inhibitory concentration (IC50) on Tankyrase 1/2 is more than 10 µM.

In the case of `Cc1nnc(SCc2nnc(-c3ccc(Cl)cc3)o2)n1-c1ccccc1Cl`, on Tankyrase 1/2, the IC50 was 4.5 µM.

For `COc1ccc(-n2c(OCc3nc(-c4ccc(C)cc4)no3)nnc2-c2ccncc2)cc1`, the IC50 (in data set [1]; on Tankyrase 1/2) was more than 10 µM throughout.

Regarding `N#Cc1ccc(-c2nnc(CSc3nnc(-c4ccncc4)n3-c3ccncc3Cl)o2)cc1`, the inhibition result in data set [2] is “inactive”.

Turning to `COc1ccc(-n2c(NCc3nc(-c4ccc(C)cc4)no3)nnc2-c2ccncc2)cc1`, the IC50 (in data set [1]; on Tankyrase 1/2) was more than 10 µM each time. This molecule registered a half-life in data set [3] of 6.5 min.

For `COc1ccc(-n2c(SCc3nc(-c4ccc(C)cc4)no3)nnc2-c2ccncc2)cc1`, the values for the IC50 (in data set [1]; at Tankyrase 1/2) were 0.46 µM and 1.01 µM, respectively. In data set [3], the half-life is 3 min.
